# Screens as filed in PubChem BioAssay.
# PG9 Ab binder: binders of HIV-1 gp120 antibody PG9, primary screen, biochemical, TR-FRET; TR-FRET gp120-PG9 antibody binding; AID 624416, 2012; inhibition, % at 6.7 µM; HIV-1 gp120 / PG9 antibody interaction; 0.43% of 360,000 active; in the data active means inhibition above about 8.5%
# NR2E3 ag-1: inhibitors of NR2E3-RetCOR corepressor binding, primary screen, NR2E3 agonist project, biochemical, TR-FRET, GST-NR2E3, biotin-RetCOR | Photoreceptor-specific nuclear receptor (Homo sapiens), Q9Y5X4 | 1536-well | inhibition of corepressor binding, % at 4.78 µM | 0.12% of 320,000 active | AID 2300, 2010;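 active means percent inhibition above the cutoff of mean plus 3 SD of all tested compounds, set per screening campaign, cut at about 20% in these data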;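 further: 0% = DMSO wells and 100% = biotin wells as full block of FRET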
#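 Material: NR2E3–RetCOR corepressor complex / Amount: 1.35 nM GST-NR2E3 / Medium: Tris pH 7.5 / Compound: single nominal compound dose of 4.8 µM / Incubation: 5 h at 4 °C / Technique: TR-FRET, Eu(K)-anti-GST donor, streptavidin-D2 acceptor, ex 340, em 617/671 nm / Read-out basis: percent loss of FRET ratio relative to control wells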
# NR2E3 ag-2: NR2E3 agonists in two-hybrid cells, primary screen, cell-based, luminescence, CHO-S, Gal4-NCOR/VP16-NR2E3; 0.35% of 360,000 active; Photoreceptor-specific nuclear receptor (Homo sapiens), Q9Y5X4; luciferase; inhibition of corepressor binding, % at 3.98 µM; AID 602229, 2012;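 active means inhibition above the mean of all tested compounds plus 3 SD, cut at about 70% in these data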;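 further: 0% = DMSO with NR2E3 transfected cells and 100% = cells lacking NR2E3 construct; higher means lower luciferase signal from less NR2E3 corepressor binding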
# NR1D1 modulator: modulators of Rev-erb alpha DNA binding, primary screen, biochemical, FITC-DNA, fluorescence polarization, uHTS; Nuclear receptor subfamily 1 group D member 1 (Homo sapiens), P20393; Rev-erbα–FITC-DNA binding, 90 min; activity, % at 10 µM; 0.79% of 370,000 active; AID 1259318, 2017;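 active means activity above about 14%, limit read from the data; passing the limit was not always enough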;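 further: 0% = DMSO wells with 35 nM protein and 100% = DMSO wells with 750 nM protein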
# Target sequence (P20393 whole entry, looked up): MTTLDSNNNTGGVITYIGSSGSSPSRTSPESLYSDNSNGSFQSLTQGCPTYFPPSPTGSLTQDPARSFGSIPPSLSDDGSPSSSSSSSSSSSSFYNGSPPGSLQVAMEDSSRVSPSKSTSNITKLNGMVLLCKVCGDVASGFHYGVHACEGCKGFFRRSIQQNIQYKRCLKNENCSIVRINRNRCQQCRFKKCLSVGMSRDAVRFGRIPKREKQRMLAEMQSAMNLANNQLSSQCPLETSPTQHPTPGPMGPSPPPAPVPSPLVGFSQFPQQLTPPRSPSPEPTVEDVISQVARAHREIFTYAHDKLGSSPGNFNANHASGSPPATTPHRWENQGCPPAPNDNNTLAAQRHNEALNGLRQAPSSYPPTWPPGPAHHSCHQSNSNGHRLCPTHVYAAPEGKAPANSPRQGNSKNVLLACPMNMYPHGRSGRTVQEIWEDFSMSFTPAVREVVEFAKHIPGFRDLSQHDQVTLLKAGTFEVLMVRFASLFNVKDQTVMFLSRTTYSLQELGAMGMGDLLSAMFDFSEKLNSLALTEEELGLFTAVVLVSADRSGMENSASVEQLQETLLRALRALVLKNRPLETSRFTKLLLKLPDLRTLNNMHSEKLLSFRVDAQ
# NR2E3 ag conf: NR2E3 agonist confirmation in cells, cell-based, luminescence, CHO-S two-hybrid; shares compounds with NR2E3 ag-2; CHO-S mammalian two-hybrid NR2E3-NCOR, luciferase luminescence; 51% of 2,300 active; inhibition, % at 3.98 µM;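 active means average inhibition above a cutoff equal to the mean inhibition of all tested compounds plus one SD, cut at about 70% in these data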;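 further: 0% = DMSO in NR2E3 cells and 100% = DMSO in cells lacking NR2E3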
# GAL4-VP16 luc: GAL4-VP16 reporter modulators, confirmation, counter-screen for NR2E3 agonist project, cell-based, luminescence, CHO-S, high throughput. shares compounds with NR2E3 ag-2. CHO-S GAL4-VP16 luciferase reporter. inhibition, % at 3.98 µM. 29% of 2,300 active. AID 624379, 2012;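 active means mean inhibition above a cutoff equal to the average over all tested compounds plus one standard deviation, cut at about 70% in these data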;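 further: luciferase from a UAS reporter driven by GAL4-VP16 transactivation; 0% = DMSO with VP16-transfected cells and 100% = DMSO with cells lacking VP16; higher means less reporter light so more repression of VP16 activity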
# Numbers without * were called inactive; x = not tested or not shown. An excerpt weighted towards active compounds, which were near 1.4% of everything screened.
SMILES,PG9 Ab binder,NR2E3 ag-1,NR2E3 ag-2,NR1D1 modulator,NR2E3 ag conf,GAL4-VP16 luc
Cc1cc(OCC(=O)NCc2ccccn2)c2c(C)c(C)c(=O)oc2c1,0.5,1.6,21.0,-1.6,x,x
Cc1ccc(S(=O)(=O)N2CCN(c3ncnc4sccc34)CC2)cc1,0.7,-0.2,103.4*,0.6,93.8*,82.7*
O=[N+]([O-])c1cc(-c2cnc3ccccc3n2)ccc1Oc1ccc(Cl)cc1,-0.3,1.6,-42.2,-0.5,x,x
CC1=C[C@]2(CN(CC3CC3)C3=N[C@H](c4ccccc4)CC(=O)N32)n2c(=O)n(-c3ccccc3)c(=O)n2C1,x,x,x,-3.4,x,x
CCc1nnc(NC(=O)c2ccc(S(=O)(=O)N(CC(C)C)CC(C)C)cc2)o1,0.4,-1.3,103.1*,-1.5,99.3*,39.5
CC1(C)Cc2c(C#N)c(SCc3ccccc3)nc(N3CCOCC3)c2CO1,-0.4,-0.3,2.4,4.3,x,x
CC(C)C[C@H]1COc2cc(F)ccc2S(=O)(=O)N1C,x,x,x,2.8,x,x
CC(=O)N1CCCc2ccc(NS(=O)(=O)c3ccc(C)c(C)c3)cc21,-2.8,-1.1,66.5,-0.5,59.8,48.4
COC(=O)[C@]12C[C@H](CC(=O)NCc3ccc(OC)c(OC)c3)C(=O)N(Cc3cccc4ccccc34)C1=C[C@H](C1CCCC1)O[C@@H]2C,x,x,x,-3.0,x,x
CC1=NN(C(N)=S)C(=O)C1N=Nc1c(Cl)cc([N+](=O)[O-])cc1Cl (stereo unspecified),-3.8,-2.1,83.4*,14.0,-42.9,-76.8
O=C(NCCCCCCNC(=O)c1ccccc1O)c1ccccc1O,0.8,1.2,66.5,7.1,88.0*,62.5
COC(=O)[C@]12C[C@H](CC(=O)NCC3CCCCC3)C(=O)N(CCc3ccc(OC)c(OC)c3)C1=C[C@H](COCc1ccccc1)O[C@@H]2C,x,x,x,2.7,x,x
Cc1sc2ncnc(N3CCN(S(=O)(=O)c4ccc(F)cc4)CC3)c2c1C,-1.0,2.0,78.0*,3.8,79.9*,74.2*
CNC(=O)CCc1nc(-c2ccc(C(C)(C)C)cc2)no1,-1.7,1.1,68.1,0.3,71.1*,76.5*
Cc1ccccc1C(=O)n1ccc2ccc(-c3ccc4ccn(Cc5ccccc5)c4c3)cc21,x,x,x,6.6,x,x
COc1ccc(/C=N/Nc2cc(C)nc(-n3nc(C)cc3C)n2)cc1,0.4,1.3,93.6*,-1.6,29.2,17.6
C[C@@H]1COc2cc(Br)ccc2S(=O)(=O)N1Cc1cn(Cc2ccc(Br)cc2)nn1,x,x,x,4.8,x,x
CCn1c(=O)c(C(=O)Nc2nc3ccccc3[nH]2)c(O)c2ccccc21,-0.3,2.1,56.7,-8.3,13.6,44.2
CC(=O)Nc1ccc(S(=O)(=O)Nc2ccc3c(c2)CCC3)cc1,-1.0,4.4,51.3,-1.0,21.9,28.6
Cc1ccc(NCC(=O)c2ccc([N+](=O)[O-])cc2)cc1,x,1.1,-82.0,x,x,x
N#Cc1c(-c2ccccc2)nc(-c2cccnc2)[nH]c1=O,4.3,5.3,-12.3,-3.6,x,x
CC(C)CN1C(=O)C[C@@]2(C(=O)N(C)c3ccc(NS(=O)(=O)c4ccc(F)cc4)cc32)C1c1ccccc1 (stereo partly specified),x,x,x,1.3,x,x
CC(=O)N1c2ccc(S(=O)(=O)N3CCC(C(=O)N4CCN(c5cc(Cl)ccc5C)CC4)CC3)cc2CC1C (stereo unspecified),-1.1,3.0,86.8*,4.2,90.5*,78.0*
CCc1ccc(CNC(=O)c2cc3c(C)nc4ccccc4c3o2)cc1,-1.8,-3.6,93.6*,0.4,95.2*,86.5*
O=C(CCN1C(=O)/C(=C/c2ccccc2)SC1=S)Nc1ccccn1,-0.6,0.9,-13.3,1.9,x,x
SMILES,PG9 Ab binder,NR2E3 ag-1,NR2E3 ag-2,NR1D1 modulator,NR2E3 ag conf,GAL4-VP16 luc
CN(CC(=O)Nc1ccccc1Cl)C(=O)c1cccc(S(=O)(=O)N2CCN(c3ccc(F)cc3)CC2)c1,-0.2,-1.7,93.8*,0.3,73.4*,50.5
COc1ccc(C)cc1-n1c(SCC(=O)Nc2cc(C)on2)nc2sc(C)c(C)c2c1=O,-14.8,1.5,-13.9,11.1,x,x
O=C(CSc1ncccc1C(=O)O)Nc1ccc2c(c1)OCCO2,-0.9,-4.2,65.8,5.6,-6.2,2.9
COc1ccccc1/C=C/CN1CCC(n2nccc2NC(=O)CCc2ccccc2)CC1,-2.1,-4.1,65.3,0.3,55.5,51.1
Cc1ccc(/C=C2\SC(=S)N(CCCC(=O)Nc3ccccn3)C2=O)cc1,-3.4,2.5,66.7,1.2,59.0,92.9*
CN(C)S(=O)(=O)c1ccc(NC(=O)N2CCN(c3cccc(C(F)(F)F)c3)CC2)cc1,-0.6,0.9,49.0,0.6,80.0*,69.2
CSCc1cc(N(C)c2ccccc2)nc(-c2ccccn2)n1,-2.0,2.2,108.6*,-2.8,37.7,19.3
CC(=O)N1c2ccc(S(=O)(=O)N3CCC(C(=O)Nc4ccccn4)CC3)cc2CC1C (stereo unspecified),0.0,-0.1,5.9,-4.3,x,x
CCSC1=N/C(=C\c2ccc3c(c2)OCO3)C(=O)S1,-0.3,1.4,4.6,2.9,x,x
CN1CCN(c2ccc(NC(=O)N3CCc4ccccc43)cc2)CC1,-3.1,-0.4,49.5,2.0,26.0,-32.3
CCCOc1ccc(Br)cc1CSC(=N)N,-2.2,-0.6,51.3,3.4,45.8,49.5
CN(Cc1ccc(OC(F)F)cc1)C(=O)c1cccc(S(=O)(=O)N2CCN(c3ccccc3)CC2)c1,-0.8,x,83.3*,-2.9,85.0*,66.9
CN(CC(=O)Nc1cccc(F)c1)C(=O)c1cccc(S(=O)(=O)N2CCN(c3ccc(F)cc3)CC2)c1,-1.4,x,50.3,-2.6,45.7,26.4
O=C(Cc1c[nH]c2ccccc12)Nc1ccc(Nc2cccnc2)c(-c2ccc(-c3ccccc3)cc2F)c1,0.4,x,x,-2.5,x,x
COc1cccc(N2CCN(c3nc(-c4ccccc4C)cc(=O)[nH]3)CC2)c1,0.6,x,93.0*,-3.5,98.1*,2.5
O=C(Nc1cccc(-c2nc3ccccc3o2)c1)c1ccc(N2C(=O)C3C4C=CC(C4)C3C2=O)cc1 (stereo unspecified),-2.3,-1.6,-7.1,9.9,x,x
CN(CC(=O)Nc1ccc(Cl)c(C(F)(F)F)c1)CC(=O)NC1CCCCC1,x,-0.2,60.5,x,53.2,37.1
CN(C)c1cc(C(F)(F)F)nc(-c2ccccn2)n1,-0.1,-1.6,-14.7,3.6,x,x
COc1ccccc1CNc1nc(NCc2ccc3occc3c2)c2sccc2n1,-0.8,x,69.0,-7.4,53.5,64.2
Cc1ccc(CCNc2ncnc(Cl)c2N)cc1,0.5,x,78.0*,0.0,92.0*,74.5*
